The text below walks through data of ChEMBL document CHEMBL4330109, “Parallel synthesis of a bis-triazoles library as psammaplin A analogues: A new wave of antibiofilm compounds?” (Bioorg Med Chem Lett, 2019).

What is called EC50 is the concentration that produces a half-maximal response.

Data set [1] has as its system Pseudoalteromonas ulvae. Briefly: Growth inhibition of Pseudoalteromonas ulvae TC14 at 5 uM measured every hr for 6 hrs by turbidimetric method. Type of data set: organism-based. As to conditions: in vivo; call rule not given here. Summed up:
(§1)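 Bacterial growth of TC14, TC8 and 4M6 was followed with test compounds at 100 µM. Ampicillin at 5 µM served as the reference antibiotic.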

In data set [2] the test system is Pseudoalteromonas lipolytica. Briefly: Growth inhibition of Pseudoalteromonas lipolytica TC8 at 5 uM measured every hr for 6 hrs by turbidimetric method. Type of data set: organism-based. As to conditions: in vivo. The method in brief:
as §1

The subject of data set [3] is Paracoccus sp. Briefly: Growth inhibition of Paracoccus sp. 4M6 at 5 uM measured every hr for 6 hrs by turbidimetric method. In kind it is organism-based. The following applies: in vivo. Summed up:
as §1

The subject of data set [4] is Pseudoalteromonas ulvae. Kind of data set: Effect on cell viability of Pseudoalteromonas ulvae TC14 at 5 uM measured after 6 hrs by resazurin dye based fluorescence assay. In kind it is organism-based. Summed up: (§2)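 Viability was scored with resazurin, following the same protocol as the Syto 61 antiadhesion assay. Compounds were tested at 5, 10, 20, 50, 100 and 200 µM on each strain, and the 5 and 100 µM points are the ones reported.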
On the technique in general: Resazurin is reduced to fluorescent resorufin, in cell work by metabolically active cells.

Data set [5] deals with Pseudoalteromonas lipolytica. Briefly: Effect on cell viability of Pseudoalteromonas lipolytica TC8 at 5 uM measured after 6 hrs by resazurin dye based fluorescence assay. Type of data set: organism-based. Summed up:
as §2

In data set [6] the test system is Paracoccus sp. Kind of data set: Effect on cell viability of Paracoccus sp. 4M6 at 5 uM measured after 6 hrs by resazurin dye based fluorescence assay. Type of data set: organism-based. The method in brief:
as §2

Data set [7] has as its system Pseudoalteromonas ulvae. Briefly: Anti-biofilm activity against Pseudoalteromonas ulvae TC14 assessed as bacterial adhesion at 200 uM incubated for 15 hrs at 20 degC by Syto 61 dye based fluorescence assay relative to control. Type of data set: functional. The method in brief:
(§3)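 Biofilm formation (adhesion) of the marine strains was measured with the Syto 61 fluorophore, using a method adapted from Leroy et al. Compounds were first screened at 200 µM, and the value is % adhesion at that concentration. EC50 values were derived from the same assay.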

Data set [8] concerns Pseudoalteromonas lipolytica. Kind of data set: Anti-biofilm activity against Pseudoalteromonas lipolytica TC8 assessed as bacterial adhesion at 200 uM incubated for 15 hrs at 20 degC by Syto 61 dye based fluorimetric assay relative to control. In kind it is functional. The method in brief:
as §3

Data set [9] concerns Paracoccus sp. Kind of data set: Anti-biofilm activity against Paracoccus sp. 4M6 assessed as bacterial adhesion at 200 uM incubated for 15 hrs at 20 degC by Syto 61 dye based fluorimetric assay relative to control. Type of data set: functional. Summed up: as §3
In data set [10] the test system is Pseudoalteromonas ulvae. Briefly: Anti-biofilm activity against Pseudoalteromonas ulvae TC14 assessed as inhibition of bacterial adhesion incubated for 15 hrs at 20 degC by Syto 61 dye based fluorescence assay. In kind it is functional, organism-based. As to conditions: Pseudoalteromonas ulvae, TC14, 15 h. The method in brief:
as §3

The test system of data set [11] is Pseudoalteromonas lipolytica. Kind of data set: Anti-biofilm activity against Pseudoalteromonas lipolytica TC8 assessed as inhibition of bacterial adhesion incubated for 15 hrs at 20 degC by Syto 61 dye based fluorimetric assay. In kind it is functional, organism-based. The following applies: Pseudoalteromonas lipolytica, TC8, 15 h. The method in brief: as §3

For data set [12], the system named is Paracoccus sp. Kind of data set: Anti-biofilm activity against Paracoccus sp. 4M6 assessed as inhibition of bacterial adhesion incubated for 15 hrs at 20 degC by Syto 61 dye based fluorimetric assay. Type of data set: functional, organism-based. The following applies: Paracoccus sp. (in: a-proteobacteria), 4M6, 15 h. The method in brief:
as §3

Data set [13] concerns Pseudoalteromonas ulvae. Briefly: Growth inhibition of Pseudoalteromonas ulvae TC14 at 100 uM measured every hr for 6 hrs by turbidimetric method. In kind it is organism-based. As to conditions: in vivo. Summed up:
as §1

Data set [14] has as its system Pseudoalteromonas lipolytica. Kind of data set: Growth inhibition of Pseudoalteromonas lipolytica TC8 at 100 uM measured every hr for 6 hrs by turbidimetric method. Type of data set: organism-based. As to conditions: in vivo. Summed up: as §1
The subject of data set [15] is Paracoccus sp. Briefly: Growth inhibition of Paracoccus sp. 4M6 at 100 uM measured every hr for 6 hrs by turbidimetric method. In kind it is organism-based. The following applies: in vivo. The method in brief: as §1
The test system of data set [16] is Pseudoalteromonas ulvae. Kind of data set: Effect on cell viability of Pseudoalteromonas ulvae TC14 at 100 uM measured after 6 hrs by resazurin dye based fluorescence assay. In kind it is organism-based. The method in brief: as §2
Data set [17] deals with Pseudoalteromonas lipolytica. Kind of data set: Effect on cell viability of Pseudoalteromonas lipolytica TC8 at 100 uM measured after 6 hrs by resazurin dye based fluorescence assay. Type of data set: organism-based. The method in brief:
as §2

Data set [18] has as its system Paracoccus sp. Kind of data set: Effect on cell viability of Paracoccus sp. 4M6 at 100 uM measured after 6 hrs by resazurin dye based fluorescence assay. Type of data set: organism-based. The method in brief:
as §2

As to `CC1(C)S[C@@H]2[C@H](NC(=O)[C@H](N)c3ccccc3)C(=O)N2[C@H]1C(=O)O` [AMPICILLIN], the “growth inhibition (GI)” value (in the data set on Pseudoalteromonas ulvae [1]; in [2]; with Paracoccus sp. [3]) was “Toxic” throughout. Moreover, the Activity result (with Pseudoalteromonas ulvae [4]; in data set [5]; in the data set on Paracoccus sp. [6]) was “Toxic” throughout.
As to `CN(C)CCCOc1ccc(CCn2cc(-c3ccc(-c4cn(CCc5ccc(OCCCN(C)C)c(Br)c5)nn4)cc3)nn2)cc1Br`, the Activity is recorded as 0.6% with Pseudoalteromonas ulvae [7]; 5.3% in data set [8]; 5.1% in the data set with Paracoccus sp. [9]; “Non-Toxic” in the data set with Pseudoalteromonas ulvae [4]; “Non-Toxic” in data set [5]; “Non-Toxic” in the data set with Paracoccus sp. [6]. Also, the Activity entry (in the data set with Pseudoalteromonas ulvae [16]; in data set [17]; in the data set on Paracoccus sp. [18]) was “Toxic” in each case. The EC50 was 0.4 µM with Pseudoalteromonas ulvae [10], 15 µM in [11] and 3.5 µM in the data set with Paracoccus sp. [12]. Further, the “growth inhibition (GI)” value (in the data set on Pseudoalteromonas ulvae [13]; in data set [14]; in the data set on Paracoccus sp. [15]) was “Toxic” each time.
